Test results: ChEMBL document CHEMBL2177066, “Opioid activity profiles of oversimplified peptides lacking in the protonable N-terminus” (J Med Chem, 2012)
Where a SMILES comes first, the peptide text is derived from it. [ ]: non-standard residue; d: D form.

Key:
Mu-type opioid receptor [1] = molecular target: T1, Mu-type opioid receptor (Homo sapiens, UniProt P35372); assay: biochemical
[2] = molecular target: Delta-type opioid receptor (Homo sapiens, UniProt P41143); assay: Displacement of [3H]diprenorphine from human DOR expressed in HEK293 cells after 90 mins by liquid scintillation counting; format: cell-based
[3] = molecular target: Kappa-type opioid receptor (Homo sapiens, UniProt P41145); assay: Displacement of [3H]U69,593 from human KOR expressed in HEK293 cells after 90 mins by liquid scintillation counting; format: cell-based
How it was run: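 Membranes from HEK-293 cells expressing human KOR incubated 90 min at 25 °C in 100 mM Tris-HCl with 0.3% BSA, with [3H]U69,593 at 2 nM. Nonspecific binding defined with 10 μM U50,488. Filtered on polyethylenimine-presoaked GF/C filters, washed with ice-cold 50 mM Tris-HCl pH 7.4, then scintillation counted. Run in triplicate, ≥3 experiments. Ki from IC50 by Cheng–Prusoff.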

Mu-type opioid receptor [4] = molecular target: T1, Mu-type opioid receptor; format: functional, cell-based, HEK293
Mu-type opioid receptor [5] = molecular target: T1, Mu-type opioid receptor; assay: Partial agonist activity at human MOR expressed in HEK293 cells assessed as inhibition of forskolin-induced cAMP accumulation after 15 mins by cAMP EIA; format: functional, cell-based
How it was run: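 Whole HEK-293 cells stably expressing MOR, grown in MEM/10% FBS and plated at 85–95% confluence. Cells washed, placed in serum-free medium with 0.5 mM IBMX, and given 10 μM forskolin ± compound (0.01 nM–100 μM) for 15 min at 37 °C. Lysed in 0.1 N HCl; cAMP in supernatant measured by EIA. Triplicates averaged for IC50 and Emax (% vehicle), 5–6 independent experiments.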

Chain of Delta-type opioid receptor (P41143 whole entry): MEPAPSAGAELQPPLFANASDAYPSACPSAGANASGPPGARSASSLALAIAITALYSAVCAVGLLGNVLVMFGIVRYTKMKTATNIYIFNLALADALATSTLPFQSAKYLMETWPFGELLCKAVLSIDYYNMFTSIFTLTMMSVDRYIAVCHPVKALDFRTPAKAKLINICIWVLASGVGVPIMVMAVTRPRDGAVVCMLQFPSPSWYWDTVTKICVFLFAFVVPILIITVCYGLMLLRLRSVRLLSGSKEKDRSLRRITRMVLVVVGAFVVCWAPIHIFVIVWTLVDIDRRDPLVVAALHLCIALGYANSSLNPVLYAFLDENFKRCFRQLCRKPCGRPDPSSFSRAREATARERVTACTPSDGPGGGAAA
Chain of Kappa-type opioid receptor (P41145 whole entry): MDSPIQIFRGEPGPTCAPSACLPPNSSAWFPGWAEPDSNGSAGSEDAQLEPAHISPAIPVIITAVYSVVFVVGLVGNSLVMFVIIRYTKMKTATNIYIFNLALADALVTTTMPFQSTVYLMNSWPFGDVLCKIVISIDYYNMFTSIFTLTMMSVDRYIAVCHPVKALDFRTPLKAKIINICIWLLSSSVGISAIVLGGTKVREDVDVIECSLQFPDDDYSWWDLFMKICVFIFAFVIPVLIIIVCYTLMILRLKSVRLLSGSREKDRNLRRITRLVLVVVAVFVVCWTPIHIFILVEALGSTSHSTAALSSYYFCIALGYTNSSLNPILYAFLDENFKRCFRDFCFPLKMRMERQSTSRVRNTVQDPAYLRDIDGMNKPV
T1 sequence (P35372 whole entry): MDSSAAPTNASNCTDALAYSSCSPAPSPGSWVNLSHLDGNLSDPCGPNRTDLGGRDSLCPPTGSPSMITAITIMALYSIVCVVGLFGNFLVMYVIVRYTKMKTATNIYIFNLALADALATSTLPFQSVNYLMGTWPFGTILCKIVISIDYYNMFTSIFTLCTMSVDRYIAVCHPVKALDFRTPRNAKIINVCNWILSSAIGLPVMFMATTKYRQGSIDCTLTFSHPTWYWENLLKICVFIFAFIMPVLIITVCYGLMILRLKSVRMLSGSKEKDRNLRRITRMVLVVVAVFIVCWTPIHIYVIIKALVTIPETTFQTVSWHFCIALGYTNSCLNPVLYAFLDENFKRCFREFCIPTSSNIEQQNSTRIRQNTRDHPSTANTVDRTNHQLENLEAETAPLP

SMILES	Ki (Mu-type opioid receptor [1]) [µM]	Ki [2] [µM]	Ki [3] [µM]	IC50 (Mu-type opioid receptor [4]) [µM]	IC50 (Mu-type opioid receptor [5]) [µM]
CC(=O)N[C@H](Cc1cnc[nH]1)C(=O)N[C@@H](Cc1ccccc1)C(N)=O	> 100	> 100	> 100	–	–
CC(=O)N[C@H](Cc1cnc[nH]1)C(=O)N[C@@H](Cc1ccccc1)C(=O)NCC(N)=O	> 100	> 100	> 100	–	–
CC(=O)N[C@H](CCCCN)C(=O)N[C@@H](Cc1ccccc1)C(N)=O	> 100	> 100	> 100	–	–
CC(=O)N[C@H](CCCCN)C(=O)N[C@@H](Cc1ccccc1)C(=O)NCC(N)=O	> 100	> 100	> 100	–	–
CC(=O)N[C@H](CCCNC(=N)N)C(=O)N[C@@H](Cc1ccccc1)C(N)=O	> 100	> 100	> 100	–	–
CC(=O)N[C@H](CCCNC(=N)N)C(=O)N[C@@H](Cc1ccccc1)C(=O)NCC(N)=O	> 100	> 100	> 100	–	–
NC(=O)[C@H]1CC(=O)NCCC(=O)N[C@H](Cc2c[nH]c3ccccc23)C(=O)N[C@@H](Cc2ccccc2)C(=O)N1	0.0059	> 100	> 100	0.037	–
CC(=O)N[C@@H](Cc1c[nH]c2ccccc12)C(=O)N[C@@H](Cc1ccccc1)C(=O)NCC(N)=O (Ac-Trp-Phe-Gly-NH2)	74	0.0121	33	–	–
CC(=O)N[C@H](Cc1c[nH]c2ccccc12)C(=O)N[C@@H](Cc1ccccc1)C(=O)NCC(N)=O (Ac-[dW]-Phe-Gly-NH2)	0.0056	> 100	> 100	–	0.2
CC(=O)N[C@H](Cc1c[nH]c2ccccc12)C(=O)N[C@@H](Cc1ccccc1)C(N)=O (Ac-[dW]-Phe-NH2)	0.0155	0.024	> 100	> 100	–
